Experimental data pooled from the literature.
Protocols differ between the studies behind these lines.
Target: Mitogen-activated protein kinase 11 (MAPK11, Homo sapiens, UniProt Q15759)

| SMILES | observed | technique | tested at | remaining binding [%] |
| --- | --- | --- | --- | --- |
| O=C(c1ccc(Nc2nccc(-c3cc4ccccc4s3)n2)cc1)N1CCC(N2CCCC2)CC1 | binding | competition with immobilised ligand | 1 µM | 95 |
| CCS(=O)(=O)c1cc2cc(C[C@](O)(CC(C)(C)c3ccc(F)cc3C(N)=O)C(F)(F)F)[nH]c2cn1 | cell-free assay | competition with immobilised ligand | 1 µM | 100 |
| FC(F)(F)Oc1cccc(-c2cnc3ccc(-c4ccncc4)nn23)c1 | cell-free assay | competition with immobilised ligand | 5 µM | 89 |
| N[C@@H]1CCN(c2nccc(-c3cnn4ncccc34)n2)C1 | binding | competition with immobilised ligand | 1 µM | 100 |
| COc1ncc2cc3ccccc3nc2c1C#N | cell-free assay | competition with immobilised ligand | 5 µM | 92 |
| O=C(NCC1CCOCC1)c1n[nH]cc1NC(=O)c1c(F)cccc1F | binding | competition with immobilised ligand | 1 µM | 96 |
| C[C@@]1(Cc2ccc(C#N)cc2)C(=O)N(c2cc(Cl)cc(Cl)c2)c2ncc(C(=O)NC3(c4nc(C5CCC5)no4)CC3)n21 | cell-free assay | competition with immobilised ligand | 1 µM | 100 |
| Nc1ncc2c(n1)-c1c([nH]c3ccc(C#CC4CC4)cc13)CCCC2 | binding | competition with immobilised ligand | 1 µM | 100 |
| CN(C)CC#Cc1ccc(OCCCc2sc(N3CCc4cccc(C(=O)Nc5nc6ccccc6s5)c4C3)nc2C(=O)O)c(F)c1 | cell-free assay | competition with immobilised ligand | 1 µM | 100 |
| CN(C)c1ncc(F)c(-c2cnn3ncccc23)n1 | binding | competition with immobilised ligand | 1 µM | 100 |
| CNC(=O)[C@@H]1CC[C@@H](n2c(-c3ccc4cnccc4c3)nc3ccc(C(=O)NCc4cccc(C(N)=O)c4)cc32)C1 | binding | competition with immobilised ligand | 1 µM | 100 |
| O=C(c1ccc(Nc2ncc(Cl)c(-c3ccc(Cl)s3)n2)cc1)N1CCC(N2CCCC2)CC1 | binding | competition with immobilised ligand | 1 µM | 73 |
| C[C@@H]1CN(c2ccc3ncc(-c4ccc5[nH]nc(C6CC6)c5c4)n3n2)C[C@H](C)O1 | binding | competition with immobilised ligand | 0.5 µM | 100 |
| CC(C)(C)c1ccc(-c2nc(CBr)nn2-c2cccc(O)c2)cc1 | cell-free assay | competition with immobilised ligand | 10 µM | 99 |
| C[C@@H](c1ccc(-n2cnc3c(N)ncnc32)cc1)N1CCc2nn(C)c(Cc3ccccc3)c2C1=O | binding | competition with immobilised ligand | 0.1 µM | 92 |
| CSc1cccnc1N1CCN(Cc2nc3ccccc3[nH]2)CC1 | cell-free assay | competition with immobilised ligand | 1 µM | 100 |
| CN(CCCC(F)(F)F)c1nccc(-c2cnn3ncccc23)n1 | binding | competition with immobilised ligand | 1 µM | 93 |
| Cc1cc(C)c(-n2ccn3nc(-c4cccnc4)cc23)cc1NC(=O)c1cc(C#N)cc(S(F)(F)(F)(F)F)c1 | cell-free assay | competition with immobilised ligand | 0.1 µM | 93.4 |
| C[C@@H]1CCN(c2nccc(-c3cnn4ncccc34)n2)C1 | binding | competition with immobilised ligand | 1 µM | 100 |
| O=S(=O)(NC1CCC(c2cc(F)ccc2F)(S(=O)(=O)c2ccc(Cl)cc2)CC1)C(F)(F)F (stereo not shown) | cell-free assay | competition with immobilised ligand | 1 µM | 94 |
| COc1cnc(Nc2cccc(S(N)(=O)=O)c2)nc1N1CCN(c2ccccc2)C(=O)C1 | binding | competition with immobilised ligand | 1 µM | 100 |
| CN(c1nccc(-c2cnn3ncccc23)n1)C1CC1 | binding |  | 1 µM | 89 |
